# In ChEMBL document CHEMBL1141610, “Design, synthesis, and studies of small molecule STAT3 inhibitors” (Bioorg Med Chem Lett, 2008):
# Activity calls are given as the source filed them. The calls are words filed in the database; no cut-off is given here.
# Biological target: Signal transducer and activator of transcription 3 (Homo sapiens) (UniProt P40763)
# Assay: Inhibition of STAT3 binding to DNA
# Details: not given
# Sequence of Signal transducer and activator of transcription 3 (Homo sapiens) (P40763 whole entry): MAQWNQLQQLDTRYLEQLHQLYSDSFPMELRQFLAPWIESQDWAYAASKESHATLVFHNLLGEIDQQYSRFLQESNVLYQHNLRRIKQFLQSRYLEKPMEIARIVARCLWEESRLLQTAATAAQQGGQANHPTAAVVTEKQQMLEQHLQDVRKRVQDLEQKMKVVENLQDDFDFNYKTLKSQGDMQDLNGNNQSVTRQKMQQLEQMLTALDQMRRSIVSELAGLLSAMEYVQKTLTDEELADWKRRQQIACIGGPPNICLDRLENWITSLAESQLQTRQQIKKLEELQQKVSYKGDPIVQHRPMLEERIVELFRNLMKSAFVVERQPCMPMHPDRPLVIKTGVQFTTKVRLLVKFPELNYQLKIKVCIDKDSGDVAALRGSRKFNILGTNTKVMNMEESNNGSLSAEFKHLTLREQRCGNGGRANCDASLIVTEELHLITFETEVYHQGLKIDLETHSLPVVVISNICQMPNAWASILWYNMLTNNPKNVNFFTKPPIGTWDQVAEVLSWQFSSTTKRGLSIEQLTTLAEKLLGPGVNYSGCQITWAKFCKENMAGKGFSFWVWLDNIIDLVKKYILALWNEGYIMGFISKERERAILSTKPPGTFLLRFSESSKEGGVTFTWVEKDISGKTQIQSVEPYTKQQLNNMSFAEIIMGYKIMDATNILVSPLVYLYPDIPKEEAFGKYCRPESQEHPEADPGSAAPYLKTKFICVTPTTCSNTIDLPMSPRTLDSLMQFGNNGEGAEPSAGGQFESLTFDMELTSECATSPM
row,Activity,Structure (SMILES)
1,Active,C[C@@H]1CC(=O)c2c(ccc3c2C(=O)c2cccc(O)c2C3=O)C1 [OCHROMYCINONE]

# Test system: MCF7
# Assay: Antiproliferative activity against human MCF7 cells after 72 hrs by MTS assay
# Assay type: functional, cell-based
# Details: MCF7, 72 h
# In short: (§1)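 Cells seeded at 2000 per well, exposed to varying compound concentrations for 72 h. Viability read by MTS assay. IC50 values are means of two separate experiments, each run in triplicate.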
row,IC50,Structure (SMILES)
1,88.5 µM,CC(=O)c1cccc2c1C(=O)c1cccc(O)c1C2=O
2,124 µM,C[C@@H]1CC(=O)c2c(ccc3c2C(=O)c2cccc(O)c2C3=O)C1 [OCHROMYCINONE]

# Test system: PC-3
# Assay: Antiproliferative activity against human PC3 cells after 72 hrs by MTS assay
# Assay type: functional, cell-based
# Details: PC-3, 72 h
# In short: as §1
row,Structure (SMILES),IC50
1,COc1cccc2c1C(=O)c1c(C(C)=O)cccc1C2=O,> 100 µM
2,COc1cccc2c1C(=O)c1cccc(C(C)=O)c1C2=O,> 100 µM

# Now those with a lower IC50, led by results:
row,IC50,Structure (SMILES)
1,13.4 µM,CC(=O)c1cccc2c1C(=O)c1cccc(O)c1C2=O
2,32.4 µM,CC(=O)c1cccc2c1C(=O)c1c(O)cccc1C2=O
3,18.7 µM,C[C@@H]1CC(=O)c2c(ccc3c2C(=O)c2cccc(O)c2C3=O)C1 [OCHROMYCINONE]

# Test system: LNCaP
# Assay: Antiproliferative activity against human LNCaP cells after 72 hrs by MTS assay
# Assay type: functional, cell-based
# Details: not given
# In short: as §1
row,Structure (SMILES),IC50
1,COc1cccc2c1C(=O)c1c(C(C)=O)cccc1C2=O,> 100 µM
2,COc1cccc2c1C(=O)c1cccc(C(C)=O)c1C2=O,> 100 µM

# Further lines, results first:
row,IC50,Structure (SMILES)
1,34.1 µM,CC(=O)c1cccc2c1C(=O)c1cccc(O)c1C2=O
2,31.5 µM,CC(=O)c1cccc2c1C(=O)c1c(O)cccc1C2=O

# Test system: DU-145
# Assay: Antiproliferative activity against human DU145 cells after 72 hrs by MTS assay
# Assay type: functional, cell-based
# Details: DU-145, 72 h
# In short: as §1
row,Structure (SMILES),IC50
1,COc1cccc2c1C(=O)c1c(C(C)=O)cccc1C2=O,> 100 µM
2,COc1cccc2c1C(=O)c1cccc(C(C)=O)c1C2=O,> 100 µM

# Results, then the compound that gave them:
row,IC50,Structure (SMILES)
1,16.2 µM,CC(=O)c1cccc2c1C(=O)c1cccc(O)c1C2=O
2,31.5 µM,CC(=O)c1cccc2c1C(=O)c1c(O)cccc1C2=O
3,12.2 µM,C[C@@H]1CC(=O)c2c(ccc3c2C(=O)c2cccc(O)c2C3=O)C1 [OCHROMYCINONE]
